Assay outcomes from PubChem.
Yeast life ext: extends the lifespan of yeast; 130,000 compounds, 0.68% hits; inhibition of the nicotinamide effect, % at 10 µM; S. cerevisiae growth with nicotinamide, OD615; deaD strain in restrictive glucose medium; AID 775;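 active = inhibition above a set limit, placed 3 SD over the median of all compounds, cut at about 26% in these data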;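 also: 0% = nicotinamide-treated wells and 100% = cells grown without nicotinamide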
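Assay system: engineered S. cerevisiae DeaD replicative-lifespan strain, galactose-grown log-phase cells; Buffer or medium: CSMM-D glucose medium, restrictive; Probe or stimulus: nicotinamide 1.5 mM; Compound: single dose 10 µM compound, 0.25% DMSO; Schedule: 4 h preincubation then 48 h treatment at 30 °C; Technique: OD615 measurement.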
SDO1 yeast rescue: restores growth of sdo1-depleted yeast | S. cerevisiae sdo1-depleted JHY4D growth rescue, OD600 30 h; stronger effect = higher value; pdr5 snq2 efflux-pump mutant strain | z-score at 10 µM | 140,000 compounds, 0.21% hits | AID 817;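 active = z-score above 3 at both the 24 hr and the 30 hr optical density reads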;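 also: z-score against mean and SD of all compound wells on the same plate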
RAM network inh: yeast RAM network inhibition; S. cerevisiae dse1pr::URA3 reporter, 5-FOA growth OD615, 2 d; analog-sensitive cbk1-as2 kinase mutant strain; AID 868; inhibition, % at 50 µM; 190,000 compounds, 1.8% hits;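 active = inhibition above a set limit, 3 SD over mean compound inhibition, cut at about 8.4% in these data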;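 also: 0% = DMSO-only wells with no growth and 100% = 10 µM 1-NA-PP1 full growth; inhibition rescues growth on 5-FOA so higher OD means more RAM inhibition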
BB579 growth dn: yeast BB579 growth reduction in restrictive medium. inhibition, % at 10 µM. S. cerevisiae BB579 growth, OD615, 48 h. 140,000 compounds, 0.51% hits;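 active = inhibition above a set limit, 3 SD over the mean compound inhibition, cut at about 44% in these data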
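Test system: DeaD yeast strain BB579 / Buffer or medium: restrictive glucose-based CSMM-D medium / Doses: single 10 µM dose / Schedule: 4 h cell preincubation, 48 h compound exposure, 30 °C humidified / Technique: culture absorbance at 615 nm / Controls: amphotericin B positive control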
RAM 5-FOA: RAM network inhibition, efflux-deficient strain | S. cerevisiae efflux-deficient reporter strain, 5-FOA growth OD615, 2 days | max inhibition, % | 1,200 tested, under 10 active | AID 1305 | shares compounds with RAM network inh; call rule not given here;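 also: plate controls were vehicle for no effect and reference inhibitor for full effect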
Active calls of the source: *; · = no result given. Shown are actives, neighbours in structure and some others; about 2.7% of the full set was active somewhere.

SMILES	Yeast life ext	SDO1 yeast rescue	RAM network inh	BB579 growth dn	RAM 5-FOA
NC(=O)N/N=C\c1cc(Br)ccc1O	18	-0.57	1	-50	·
O=C(Cn1nc(C(F)F)cc1C(F)F)NNC(=S)Nc1ccc([N+](=O)[O-])cc1	·	·	1	·	·
COc1ccc(NC(=O)c2oc3ccccc3c2NC(=O)c2ccco2)c(OC)c1	-16	-1.2	2	-30	·
Cc1cc(NC(=O)CSc2nnc(N)s2)c([N+](=O)[O-])cc1C	·	·	1	·	·
CC(=O)c1cc(C#N)c(SCc2ccc(F)cc2)nc1C	5	-1.4	7	-41	·
CCc1cc2c(=O)n(Cc3ccco3)c(SCc3c(C)noc3C)nc2s1	-3	-1.8	13*	-49	7
CCCC(c1nnnn1CC1CCCO1)N1CCN(c2nc3ccccc3s2)CC1 (stereo not drawn)	·	-0.93	3	-41	·
COc1ccccc1S(=O)(=O)Cc1ccc(C(=O)N2CCN(c3ccccc3)CC2)o1	-12	0.29	0	-60	·
COc1ccccc1-c1nc(C#N)c(N2CCC(Cc3ccccc3)CC2)o1	-9	-1.1	13*	-48	5
N#Cc1ccc(-c2cccnc2)nc1SCc1ccc(Cl)c(Cl)c1	3	-0.83	13*	-48	11
CCN(CC)C(=O)Nc1ccc(Br)cc1	·	·	-1	·	·
CN1CCS/C1=C/C=C1\SC(=S)N(CC(=O)O)C1=O	·	·	1	·	·
CN(C(=S)Nc1ccc(Oc2ccccc2)cc1)c1ccc(O)cc1	-1	-0.18	14*	-17	1
CCC(Oc1ccc2c(=O)c(-c3ccccc3OC)coc2c1)C(=O)OCc1ccccc1 (stereo not drawn)	4	0.45	22*	-29	2
O=[N+]([O-])c1ccc(C2CCCC/C2=N/OCc2ccc(F)cc2)c([N+](=O)[O-])c1 (stereo not drawn)	-3	-0.61	13*	-43	1
N#Cc1nc(Cc2ccccc2)oc1N1CCC(Cc2ccccc2)CC1	1	-0.08	13*	-38	7
O=C(C1CCCO1)N1CCN(C(=S)Nc2ccc(F)c(Cl)c2)CC1 (stereo not drawn)	·	·	0	·	·
Cc1ccc(O)c(-c2cc(-c3ccccc3F)[nH]n2)c1	-9	-2.3	3	-47	·
Cc1cc(SC(C)C(=O)Nc2ncc(Cl)cc2Cl)nc2ccccc12 (stereo not drawn)	5	-0.93	12*	-46	2
O=C(O)C1C(c2ccccc2)C(C(=O)OCCCO)C1c1ccccc1 (stereo not drawn)	6	1.1	3	-37	·
CCOC(=O)c1sc(=S)n(-c2ccccc2)c1N(C(C)=O)C(C)=O	·	·	3	·	·
COc1ccc(OCC(=O)c2c(O)c3ccccc3oc2=O)cc1	35	0.06	-1	-20	·
CCCCn1c(=N)n(CC(O)COc2ccc(C)cc2)c2ccccc21 (stereo not drawn)	-4	0.33	0	-5	·
CCN(CC)S(=O)(=O)c1ccc(NCC2COc3ccccc3O2)c([N+](=O)[O-])c1 (stereo not drawn)	-2	-0.41	17*	-38	3
COc1ccc(OC)c(CC(NC(C)=O)C(=O)NC2CCN(c3cc(C)nc4ncnn34)CC2)c1 (stereo not drawn)	·	·	1	·	·
SMILES	Yeast life ext	SDO1 yeast rescue	RAM network inh	BB579 growth dn	RAM 5-FOA
O=C(OCC#CCSc1nnc(-c2cccc3ccccc23)o1)c1cccs1	-9	-0.31	14*	-45	2
Cc1cccc(C)c1OCC(O)Cn1c2ccccc2c2ccccc21 (stereo not drawn)	-5	-2.2	15*	-34	7
CCOc1ccccc1NC(=O)c1ccccc1-c1nc(-c2ccccc2)no1	-6	-1.5	12*	-56	6
CCCCCCN(C(=O)CCCCCN1C(=O)NC(c2ccc(-c3ccccc3)cc2)C(C(=O)OCc2ccccc2)=C1C)C(C(=O)NCCCC)c1ccc(OCC(=O)OC)cc1 (stereo not drawn)	4	-0.29	13*	-19	6
CCCCOc1cccc(C(=O)NC(=S)Nc2cccc(C(F)(F)F)c2)c1	4	-1.4	13*	-50	3
COc1ccccc1NC(=O)CN1CCSc2ccccc21	·	·	2	·	·
CCCCOc1ccccc1NC(=O)c1ccco1	-19	-0.86	0	-28	·
Cc1cccc(N2CCN(C(=O)c3ccoc3C)CC2)c1C	-4	-0.19	1	-18	·
C=CCn1cnc2c(c1=O)c1nc3ccccc3nc1n2-c1ccc(C)cc1	-9	-0.7	3	-23	·
Cc1nn(-c2ccccc2)c(C)c1NC(=O)Cc1cccs1	2	0.7	2	-9	·
CCn1ncc(CNC(=O)c2cccc([N+](=O)[O-])c2)c1C	-3	0.13	0	-2	·
CCOc1ccc(-c2nnc3ccc(SCc4ccc(C(=O)OC)o4)nn23)cc1	-8	-1.4	12*	-30	1
CCCc1nn(C)c(C(=O)Nc2ccc(C(C)(C)C)cc2)c1Cl	12	0.24	13*	-31	4
